Shown are actives, neighbours in structure and some others; about 2.1% of the full set was active somewhere.
TLR9-MyD88 inh = blocks human TLR9 binding to MyD88; inhibition, % at 4.98 µM; CHO BLA complementation TLR9-MyD88, CCF4 FRET ratio; Q9NR96+Q99836; actives 0.21% (n = 340,000);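 active = inhibition above the mean over all tested compounds plus 3 SD, cut at about 21% in these data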
TLR4 MyD88 comp = TLR4-MyD88 interaction inhibition in cells; O00206+Q99836; HeLa CL3-4 TLR4/MyD88 BLA complementation, FRET ratio; inhibition, % at 8.4 µM; actives 0.18% (n = 200,000); AID 861; in the data active = inhibition above about 25%
MC4R ag barr = agonists of human melanocortin 4 receptor (MC4R) beta-arrestin; activation, % at 8.9 µM; U2OS MC4R beta-arrestin complementation, luminescence; percent of melanotan II response, DMSO zero; actives 0.98% (n = 360,000); AID 540308; P32245;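 active = activation above a per-plate cutoff, the mean activation of sample wells on that plate plus 3 SD, cut at about 8% in these data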
MC4R antag cAMP = antagonists of human melanocortin 4 receptor (MC4R); P32245; MC4R-expressing cells, MTII-stimulated cAMP, LANCE TR-FRET; inhibition, % at 6.5 µM; actives 0.48% (n = 360,000); AID 540295;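 active = inhibition above its plate's cutoff, the mean of tested wells on that plate plus 3 SD, cut at about 29% in these data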
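System – human MC4R-expressing U2OS cells · Also added – Melanotan II · Dosing – one concentration, 6.5 µM nominal · Timing – 30-min compound, 1-h challenge, 1-h detection, room temperature · Measured by – Eu-cAMP/anti-cAMP TR-FRET, emission 671 nm · Replicates – singlicate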
NOD2 RIPK2 PPI = inhibitors of human NOD2-RIPK2 interaction | actives 0.38% (n = 360,000) | CHO BLA complementation NOD2-RIPK2, CCF4 ratio | inhibition, % at 4.98 µM | AID 624267; in the data active = inhibition above about 21%
MIN6 prolif = inducers of beta-cell replication in MIN6 cells | proliferation, % at 10 µM | actives 0.29% (n = 330,000) | AID 2380 | MIN6 cells proliferation, ATPlite luminescence, 48 h; cells starved in 0.2% serum; 100% = growth in 10% serum;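 active = compounds whose signal lies at least 3.5 SD above the mean of all wells on their plate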
MC4R barr conf = human MC4R beta-arrestin agonism confirmation; actives 31% (n = 2,400); activation, % at 8.9 µM; AID 602192; shares compounds with MC4R ag barr; U2OS MC4R beta-arrestin recruitment, luminescence; scaled DMSO 0%, Melanotan II 100%;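 active = mean activation across replicates above the hit cutoff set in the earlier primary screen, cut at about 8% in these data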
MOR DOR agonist = counter-screen for MC4R agonists: agonists of mu-delta opioid heterodimer | shares compounds with MC4R ag barr | U2OS PathHunter beta-arrestin, beta-gal luminescence; percent of deltorphin B response, DMSO zero | activation, % at 9.2 µM | actives 5.8% (n = 2,400) | AID 602194;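 active = mean activation across replicates exceeds the hit threshold derived in the earlier primary screen, cut at about 18% in these data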
Target sequence (P35372 whole entry, looked up): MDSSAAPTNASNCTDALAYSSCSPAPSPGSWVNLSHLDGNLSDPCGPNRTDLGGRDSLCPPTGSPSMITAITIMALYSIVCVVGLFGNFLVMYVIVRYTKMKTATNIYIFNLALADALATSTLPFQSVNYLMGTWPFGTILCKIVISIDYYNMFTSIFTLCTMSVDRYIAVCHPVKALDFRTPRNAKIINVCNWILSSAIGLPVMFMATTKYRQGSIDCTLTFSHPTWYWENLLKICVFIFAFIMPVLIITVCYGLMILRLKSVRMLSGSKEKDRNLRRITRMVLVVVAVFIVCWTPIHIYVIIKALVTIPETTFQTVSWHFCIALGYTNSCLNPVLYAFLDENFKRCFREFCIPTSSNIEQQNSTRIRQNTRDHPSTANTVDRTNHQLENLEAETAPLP
Target sequence (P41143 whole entry, looked up): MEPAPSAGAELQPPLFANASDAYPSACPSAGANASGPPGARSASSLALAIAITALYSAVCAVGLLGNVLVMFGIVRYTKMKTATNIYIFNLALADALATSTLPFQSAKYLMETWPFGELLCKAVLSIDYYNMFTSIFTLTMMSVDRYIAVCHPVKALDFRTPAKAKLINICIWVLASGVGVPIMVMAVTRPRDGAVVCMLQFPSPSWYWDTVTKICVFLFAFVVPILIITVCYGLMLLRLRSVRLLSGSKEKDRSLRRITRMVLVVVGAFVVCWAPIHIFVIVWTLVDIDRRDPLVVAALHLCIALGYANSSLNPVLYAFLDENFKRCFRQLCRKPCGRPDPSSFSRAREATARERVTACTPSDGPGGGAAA
Large screens that a line does not name were inactive (follow-up assays come after a bar, where shown).

CC(C)(C)C(=O)NC(=S)Nc1sc2c(c1C#N)CCCCC2	MC4R ag barr 17 | MC4R barr conf inactive | MOR DOR agonist inactive
CC(=O)c1cc2c(cc1NC(=O)c1ccc(C)cc1)OCCO2	MC4R ag barr 9.6 (no result: TLR4 MyD88 comp) | MC4R barr conf inactive | MOR DOR agonist inactive
COc1ccc(OC)c(-c2cc(C(=O)Nc3cc(C)on3)no2)c1	MC4R ag barr 17 | MC4R barr conf 10 | MOR DOR agonist inactive
CCc1nc2ccc(C(=O)NCCNC(C)=O)cn2c1N(C)Cc1ccc(OC)cc1	none (no result: TLR9-MyD88 inh, TLR4 MyD88 comp, MIN6 prolif)
Cc1cc(C)c2oc(-c3ccc(C)c(NC(=S)NC(=O)c4cccs4)c3)nc2c1	none
Cc1nnn(-c2nonc2N)c1C(=O)N/N=C/c1ccccc1O	MC4R ag barr 10.2 | MC4R barr conf inactive | MOR DOR agonist inactive
N#Cc1c(C(F)(F)F)cc(-c2cccs2)nc1SCc1cccnc1	MC4R ag barr 12.1 | MC4R barr conf inactive | MOR DOR agonist inactive
N#C/C(=C\c1ccc([N+](=O)[O-])o1)c1nc2ccccc2[nH]1	none (no result: TLR9-MyD88 inh, MC4R ag barr, MC4R antag cAMP, NOD2 RIPK2 PPI)
Cn1c(=O)c2c(nc(Sc3ncccn3)n2Cc2ccccc2Cl)n(C)c1=O	none
CCOc1ccc(CC(=O)Nc2c(C(=O)Nc3ccccc3)oc3ccccc23)cc1OCC	MC4R ag barr 15 | MC4R barr conf 11 | MOR DOR agonist inactive
O=C(N/N=C/c1cc([N+](=O)[O-])ccc1O)c1cccc2ccccc12	none (no result: TLR4 MyD88 comp)
Cc1ccc(CN(C)C(=O)CN2C(=O)NC(c3ccccc3)(c3ccccc3)C2=O)c(C)c1	none (no result: TLR4 MyD88 comp)
CCC(C)[C@H](NC(=O)C1(c2ccccc2)CCN(C(=O)OC(C)(C)C)CC1)C(=O)N[C@@H](C(=O)O)c1ccccc1 (some centres not stated)	none (no result: TLR4 MyD88 comp)
COc1ccc2oc(C(=O)OCC(=O)NCc3ccccc3OC)c(C)c2c1	MC4R ag barr 21 (no result: TLR4 MyD88 comp) | MC4R barr conf inactive | MOR DOR agonist inactive
CCOc1ccc(CC2S/C(=N/N=C/c3ccco3)NC2=O)cc1 (configuration not stated)	MC4R ag barr 14 | MC4R barr conf inactive | MOR DOR agonist inactive
NC(=S)N/N=C/c1cc([N+](=O)[O-])ccc1OCCOc1ccccc1	MC4R ag barr 16 | MC4R barr conf inactive | MOR DOR agonist inactive
Cc1nnn(-c2nonc2N)c1C(=O)N/N=C/c1cccc2ccccc12	none
O=C(CNC(=O)c1ccccc1F)OCc1nc2ccccc2s1	none
Nc1sc(-c2ccccc2)cc1-c1n[nH]c(=S)n1C1CCCCC1	MC4R ag barr 11.1 (no result: TLR9-MyD88 inh, TLR4 MyD88 comp) | MC4R barr conf inactive | MOR DOR agonist inactive
COc1ccc(C(CCNCc2ccc(OC(C)C)cc2)C(C)C)cc1 (configuration not stated)	MC4R ag barr 15 (no result: TLR9-MyD88 inh, TLR4 MyD88 comp) | MC4R barr conf inactive | MOR DOR agonist inactive
O=C1CCCN1c1ccc(N2CCCC2=O)cc1	none (no result: TLR4 MyD88 comp)
CC/C(=N\n1nnnc1Nc1ccccc1)c1ccccc1	none
CCc1ccc(OCCNC(=O)OCc2ccccc2)cc1	MC4R ag barr 10.0 | MC4R barr conf inactive | MOR DOR agonist inactive
Cc1cc(C)nc(Sc2ccc(/C=C(\C#N)C(N)=O)o2)n1	none
CCC(C)(C)NC(=O)C(c1ccc(C)cc1)N(Cc1ccco1)C(=O)Cn1nnc2ccccc21 (configuration not stated)	MC4R ag barr 9.9 | MC4R barr conf inactive | MOR DOR agonist inactive
CSc1ccc(CN2CCc3c([nH]c4ccccc34)C2)cc1	MC4R ag barr 11 (no result: TLR4 MyD88 comp) | MC4R barr conf inactive | MOR DOR agonist inactive
COc1ccc(-c2ccc3oc(-c4ccc(OC)cc4)c(C#CCO)c3c2)cc1	MC4R ag barr 18 (no result: TLR4 MyD88 comp) | MC4R barr conf 15 | MOR DOR agonist inactive
O=C(/C=C/c1ccc(Br)cc1)N1CCN(c2cccc(C(F)(F)F)c2)CC1	MC4R ag barr 14.4 (no result: MIN6 prolif) | MC4R barr conf inactive | MOR DOR agonist inactive
CC(=O)NC(C(=O)N1CCC(c2nc3ccccc3s2)CC1)C(C)C (configuration not stated)	none (no result: TLR4 MyD88 comp)
Cc1cccc(C)c1NC(=O)C1(C)CSCC(=O)N1CCC(C)C (configuration not stated)	none (no result: TLR9-MyD88 inh, TLR4 MyD88 comp, MC4R ag barr, MC4R antag cAMP, MIN6 prolif)
COc1ccc(NC(=O)/C(=C\c2ccncc2)NC(=O)c2ccccc2)cc1	none
O=C(N/N=C/c1cccc(O)c1)c1ccc(COc2ccccc2Br)cc1	MC4R ag barr 12.5 | MC4R barr conf inactive | MOR DOR agonist inactive
COc1ccc(C2/C(=C(/O)c3ccc4c(c3)CC(C)O4)C(=O)C(=O)N2CCCN2CCOCC2)cc1 (configuration not stated)	none (no result: TLR4 MyD88 comp)
O=C(Nc1ccc2nn(-c3ccccc3)nc2c1)c1ccc2c(c1)OCCO2	none
COc1ccc(OCc2nn3c(-c4ccco4)nnc3s2)cc1	none
O=C(N/N=C/c1cccc(O)c1)c1ccc(COc2cccc3cccnc23)cc1	none
CCOC(=O)Nc1sc(C)c(C)c1C(=O)OCC	MC4R ag barr 10 | MC4R barr conf inactive | MOR DOR agonist inactive
CCCCCCCCNS(=O)(=O)CCNCCc1ccccc1	MC4R ag barr 10.0 (no result: TLR4 MyD88 comp, MIN6 prolif) | MC4R barr conf 16 | MOR DOR agonist inactive
CC(=O)Nc1ccc(NC(=O)CCC(=O)OCC(=O)c2ccc(F)cc2)cc1	none (no result: TLR4 MyD88 comp)
CCCCn1c(=O)c(CCC(=O)OCC(=O)Nc2cc(Cl)ccc2OC)nc2ccccc21	none
CCOCCCN(Cc1ccco1)C(=O)c1cc2c(=O)[nH]c3ccc(C)cc3c2s1	MC4R ag barr 10.7 | MC4R barr conf 18.0 | MOR DOR agonist inactive
Cc1ccc(NC2C(=O)NC(=O)NC2=O)cc1	none (no result: TLR4 MyD88 comp, MIN6 prolif)
CSc1nc(N)nc(SCC(=O)c2ccc(C)cc2)c1C#N	MC4R ag barr 21 | MC4R barr conf 22 | MOR DOR agonist inactive
O=C(/C=C\c1cccs1)N1CCN(Cc2ccc3c(c2)OCO3)CC1	none
Cc1ccc(-c2nc(C=Nc3cccc(C)c3)c(O)o2)cc1	MC4R ag barr 14 | MC4R barr conf inactive | MOR DOR agonist inactive
Clc1ccc(CN2CCc3c([nH]c4ccccc34)C2)cc1Cl	MC4R ag barr 15 (no result: TLR4 MyD88 comp) | MC4R barr conf 45 | MOR DOR agonist 23
Cc1cc(C)cc(OCC(=O)OCC(=O)N(CC(C)C)c2c(N)n(Cc3ccccc3)c(=O)[nH]c2=O)c1	none (no result: TLR4 MyD88 comp)
CCOc1ccc(C(=O)C(C)OC(=O)Cn2[nH]c(=O)c3ccccc3c2=O)cc1 (configuration not stated)	none (no result: TLR4 MyD88 comp)
COc1ccc(/C(C)=N/NC(=O)c2nnn(-c3nonc3N)c2CN(C)c2ccccc2)cc1	MC4R ag barr 13.3 (no result: TLR4 MyD88 comp) | MC4R barr conf inactive | MOR DOR agonist inactive
